The record followed here is ChEMBL document CHEMBL1130215, “7-alkylidenecephalosporin esters as inhibitors of human leukocyte elastase” (J Med Chem, 1997).

For this test, the target named is T1, Neutrophil elastase (Homo sapiens, UniProt P08246).
T1 sequence (P08246 whole entry): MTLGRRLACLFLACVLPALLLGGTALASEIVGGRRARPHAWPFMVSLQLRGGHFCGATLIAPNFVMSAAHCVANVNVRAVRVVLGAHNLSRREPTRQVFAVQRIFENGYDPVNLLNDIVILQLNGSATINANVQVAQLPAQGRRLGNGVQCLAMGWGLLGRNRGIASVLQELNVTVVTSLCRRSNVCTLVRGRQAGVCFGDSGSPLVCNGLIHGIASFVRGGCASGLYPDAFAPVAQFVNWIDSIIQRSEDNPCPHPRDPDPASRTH
In words: Inhibition of human leukocyte elastase. In short, it runs like this:
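Enzyme preincubated 4 min with inhibitor (DMSO stock, 1 mg/mL, diluted in DMSO when needed) in 0.1 M Tris-NaCl buffer pH 7.5 with NaN3. Aliquot then added to N-(methoxysuccinyl)-Ala-Ala-Pro-Val 4-nitroanilide substrate in buffer. Residual hydrolysis rate read at 410 nm for 2 min at 1 s intervals; IC50 taken from varied inhibitor volumes.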
In the case of `CC(=O)OCC1=C(C(=O)OC(c2ccccc2)c2ccccc2)N2C(=O)/C(=C/CO)C2SC1` (stereo not drawn), the IC50 – broadly, the concentration that gives 50% inhibition – is above 10 µM.

On to `CON(C)C(=O)/C=C1/C(=O)N2C(C(=O)OC(c3ccccc3)c3ccccc3)=C(COC(C)=O)CS(=O)(=O)C12` (stereo not drawn), for which the half-inhibitory concentration (IC50) is above 10 µM.

In turn, `CC(=O)OCC1=C(C(=O)OC(c2ccccc2)c2ccccc2)N2C(=O)/C(=C/C#N)C2SC1` (stereo not drawn) displayed an IC50 above 10 µM.

Compound `CC(=O)OCC1=C(C(=O)OC(c2ccccc2)c2ccccc2)N2C(=O)C(=C(Br)Br)C2SC1` (stereo not drawn) had an IC50 of 0.26 µM.

`[2H]C(=C=C1C(=O)N2C(C(=O)OC(c3ccccc3)c3ccccc3)=C(COC(C)=O)CS(=O)(=O)C12)C(C)(C)C` (stereo not drawn) displayed an IC50 of 13.5 µM. This IC50 is about 52-fold higher than that of the compound before.

For `COC(=O)/C=C1/C(=O)N2C(C(=O)OC(c3ccccc3)c3ccccc3)=C(COC(C)=O)CSC12` (stereo not drawn), inhibition was half-maximal at 2.6 µM (IC50). Compared with the last compound, the IC50 is about 5.2-fold lower.

In turn, `C=C=C1C(=O)N2C(C(=O)OC(c3ccccc3)c3ccccc3)=C(COC(C)=O)CS(=O)(=O)C12` (stereo not drawn) had an IC50 of 6.1 µM.

The compound `CC(=O)OCC1=C(C(=O)OC(c2ccccc2)c2ccccc2)N2C(=O)/C(=C\Br)C2SC1` (stereo not drawn) returned an IC50 of 0.39 µM.

The compound `C=C=C1C(=O)N2C(C(=O)OC(c3ccccc3)c3ccccc3)=C(COC(C)=O)CSC12` (stereo not drawn) yielded an IC50 of 9 µM.

Regarding `CC(=O)OCC1=C(C(=O)OC(c2ccccc2)c2ccccc2)N2C(=O)C(=C(Cl)Cl)C2SC1` (stereo not drawn), 6.41 µM corresponded to half-maximal inhibition (IC50). The IC50 values of the last two compounds are within 1.5-fold of each other.

Consider `COC(=O)/C=C1/C(=O)N2C(C(=O)OC(c3ccccc3)c3ccccc3)=C(COC(C)=O)CS(=O)(=O)C12` (stereo not drawn), for which the IC50 came out at 8.9 µM. The IC50 values of the last two compounds are within 1.5-fold of each other.

Compound `CC(=O)OCC1=C(C(=O)OC(c2ccccc2)c2ccccc2)N2C(=O)CC2SC1` (stereo not drawn) came in with an IC50 above 10 µM.

Compound `CC(=O)/C=C1/C(=O)N2C(C(=O)OC(c3ccccc3)c3ccccc3)=C(COC(C)=O)CS(=O)(=O)C12` (stereo not drawn) came in with a half-maximal inhibitory concentration (IC50) above 10 µM.

In the case of `CO[C@H]1C(=O)N2C(C(=O)OC(c3ccccc3)c3ccccc3)=C(COC(C)=O)CS(=O)(=O)C12` (stereo partly drawn), half-maximal inhibition (IC50) was put at 0.28 µM.

As to `CC(=O)OCC1=C(C(=O)OC(c2ccccc2)c2ccccc2)N2C(=O)C(=C=CBr)C2SC1` (stereo not drawn), the IC50 worked out at 5.4 µM.

Compound `CC(=O)OCC1=C(C(=O)OC(c2ccccc2)c2ccccc2)N2C(=O)C(=C(Cl)Cl)C2S(=O)(=O)C1` (stereo not drawn) showed an IC50 of 2.56 µM.

`CC(=O)OCC1=C(C(=O)OC(c2ccccc2)c2ccccc2)N2C(=O)/C(=C/c3ccccn3)C2S(=O)(=O)C1` (stereo not drawn) came in with an IC50 above 10 µM.

For the compound `CC(=O)OCC1=C(C(=O)OC(c2ccccc2)c2ccccc2)N2C(=O)[C@H](I)C2SC1` (stereo partly drawn), half-maximal inhibition (IC50) required 1.18 µM.

The compound `CC(=O)OCC1=C(C(=O)OC(c2ccccc2)c2ccccc2)N2C(=O)C(=O)C2SC1` (stereo not drawn) gave an IC50 above 10 µM.

With `CC(=O)OCC1=C(C(=O)OC(c2ccccc2)c2ccccc2)N2C(=O)/C(=C/C(=O)OC(C)(C)C)C2S(=O)(=O)C1` (stereo not drawn), 7.1 µM corresponded to half-maximal inhibition (IC50). In other words, the single-digit micromolar range.

`CC(=O)OCC1=C(C(=O)OC(c2ccccc2)c2ccccc2)N2C(=O)/C(=C/c3ccccc3)C2SC1` (stereo not drawn) registered a concentration for half-maximal inhibition (IC50) above 10 µM.

As for `CC(=O)OCC1=C(C(=O)OC(c2ccccc2)c2ccccc2)N2C(=O)/C(=C/C#N)C2S(=O)(=O)C1` (stereo not drawn), the midpoint of inhibition, the IC50, lay at 0.49 µM.

For `CC(=O)OCC1=C(C(=O)OC(c2ccccc2)c2ccccc2)N2C(=O)C(=C=CC(C)(C)C)C2SC1` (stereo not drawn), the IC50 was above 10 µM.

`CC(=O)OCC1=C(C(=O)OC(c2ccccc2)c2ccccc2)N2C(=O)/C(=C\c3ccccc3)C2SC1` (stereo not drawn): the IC50 was above 10 µM.

Take `CC(=O)OCC1=C(C(=O)OC(c2ccccc2)c2ccccc2)N2C(=O)/C(=C\c3ccccc3)C2S(=O)(=O)C1` (stereo not drawn): half-maximal inhibition (IC50) required 6 µM.

`CC(=O)OCC1=C(C(=O)OC(c2ccccc2)c2ccccc2)N2C(=O)C(=C=CC(C)(C)C)C2S(=O)(=O)C1` (stereo not drawn): inhibition was half-maximal at 10.5 µM (IC50).

`CC(=O)OCC1=C(C(=O)OC(c2ccccc2)c2ccccc2)N2C(=O)/C(=C\Br)C2S(=O)(=O)C1` (stereo not drawn) yielded a half-maximal inhibitory concentration (IC50) of 3.36 µM. Against the preceding compound, the IC50 is about 3.1-fold lower.

Compound `CC(=O)OCC1=C(C(=O)OC(c2ccccc2)c2ccccc2)N2C(=O)[C@H](Cl)C2SC1` (stereo partly drawn) had an IC50 of 6 µM. This IC50 lies about 1.8-fold higher than the previous one.

`CC(=O)OCC1=C(C(=O)OC(c2ccccc2)c2ccccc2)N2C(=O)/C(=C/C(=O)OC(C)(C)C)C2SC1` (stereo not drawn): the IC50 is above 10 µM.

As to `CC(=O)OCC1=C(C(=O)OC(c2ccccc2)c2ccccc2)N2C(=O)/C(=C/C=O)C2SC1` (stereo not drawn), half-maximal inhibition (IC50) was put at 13.9 µM. This lies in the double-digit micromolar range.

For the compound `CO[C@H]1C(=O)N2C(C(=O)OC(c3ccccc3)c3ccccc3)=C(COC(C)=O)CSC12` (stereo partly drawn), the IC50 stood at 5.35 µM.

In turn, `CC(=O)OCC1=C(C(=O)OC(c2ccccc2)c2ccccc2)N2C(=O)C(Br)(Br)C2SC1` (stereo not drawn) returned an IC50 of 1.39 µM.

In the case of `CC(=O)OCC1=C(C(=O)OC(c2ccccc2)c2ccccc2)N2C(=O)/C(=C/c3ccccn3)C2SC1` (stereo not drawn), the concentration for half-maximal inhibition (IC50) is above 10 µM.

Compound `CC(=O)OCC1=C(C(=O)OC(c2ccccc2)c2ccccc2)N2C(=O)C(=C(Br)Br)C2S(=O)(=O)C1` (stereo not drawn) gave an IC50 of 2.07 µM.

For `CC(=O)OCC1=C(C(=O)OC(c2ccccc2)c2ccccc2)N2C(=O)/C(=C/c3ccccc3)C2S(=O)(=O)C1` (stereo not drawn), half-maximal inhibition (IC50) required 8.9 µM.

For `CC(=O)/C=C1/C(=O)N2C(C(=O)OC(c3ccccc3)c3ccccc3)=C(COC(C)=O)CSC12` (stereo not drawn), half-maximal inhibition (IC50) required 4.27 µM.

For the compound `COC(=O)/C(Br)=C1/C(=O)N2C(C(=O)OC(c3ccccc3)c3ccccc3)=C(COC(C)=O)CSC12` (stereo not drawn), the IC50 is 0.21 µM.

With `CC(=O)OCC1=C(C(=O)OC(c2ccccc2)c2ccccc2)N2C(=O)[C@@H](N)C2SC1` (stereo partly drawn), the IC50 is above 10 µM.
